From ChEMBL document CHEMBL1140080, “Adamantyl-substituted retinoid-derived molecules that interact with the orphan nuclear receptor small heterodimer partner: effects of replacing the 1-adamantyl or hydroxyl group on inhibition of cancer cell growth, induction of cancer cell apoptosis, and inhibition of SRC homology 2 …” (J Med Chem, 2008)

Experiments:
[1] = Antiproliferative activity against human H292 cells at 5 uM after 72 hrs by MTT assay; assay type: functional; details: NCI-H292, 72 h
How it was run: (§1)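 Cells attached for 24 h, then exposed 72 h to analogue in Me2SO or Me2SO alone (final Me2SO 0.1%), with media and compound renewed after 48 h. Viable cells were measured by MTS tetrazolium reduction in three replicates. Top concentration tested per compound was 2.5, 5, 10, 20 or 100 μM.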

[2] = target: T1, Nuclear receptor subfamily 0 group B member 2 (Homo sapiens) (UniProt Q15466); experiment: Displacement of [5,5'-3H2]AHPN from human recombinant GST-SHP at 50 uM by liquid scintillation counting relative to 3-Cl-AHPC
T1 sequence (whole entry): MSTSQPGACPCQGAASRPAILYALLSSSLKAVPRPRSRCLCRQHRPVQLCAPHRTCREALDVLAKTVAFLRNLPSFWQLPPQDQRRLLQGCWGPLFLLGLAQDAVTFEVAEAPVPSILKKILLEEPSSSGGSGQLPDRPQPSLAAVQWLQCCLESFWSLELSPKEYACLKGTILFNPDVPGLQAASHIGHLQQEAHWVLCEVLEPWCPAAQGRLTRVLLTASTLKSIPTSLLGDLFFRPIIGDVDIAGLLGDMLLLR
How it was run: (§2)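 Recombinant GST–human SHP was bound to glutathione–Sepharose beads and incubated 2 h with 5 nM [5,5′-3H2]AHPN with or without competitor (1.0, 5.0 or 50 μM). Beads were washed twice and counted. Displacement was expressed relative to 50 μM 3-Cl-AHPC set as 100%.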

[3] = target: T2, Tyrosine-protein phosphatase non-receptor type 11 (Homo sapiens, UniProt Q06124); experiment: Inhibition of SHP2 overexpressed in human KG1 cells; assay type: cell-based, KG-1
T2 sequence (Q06124 whole entry): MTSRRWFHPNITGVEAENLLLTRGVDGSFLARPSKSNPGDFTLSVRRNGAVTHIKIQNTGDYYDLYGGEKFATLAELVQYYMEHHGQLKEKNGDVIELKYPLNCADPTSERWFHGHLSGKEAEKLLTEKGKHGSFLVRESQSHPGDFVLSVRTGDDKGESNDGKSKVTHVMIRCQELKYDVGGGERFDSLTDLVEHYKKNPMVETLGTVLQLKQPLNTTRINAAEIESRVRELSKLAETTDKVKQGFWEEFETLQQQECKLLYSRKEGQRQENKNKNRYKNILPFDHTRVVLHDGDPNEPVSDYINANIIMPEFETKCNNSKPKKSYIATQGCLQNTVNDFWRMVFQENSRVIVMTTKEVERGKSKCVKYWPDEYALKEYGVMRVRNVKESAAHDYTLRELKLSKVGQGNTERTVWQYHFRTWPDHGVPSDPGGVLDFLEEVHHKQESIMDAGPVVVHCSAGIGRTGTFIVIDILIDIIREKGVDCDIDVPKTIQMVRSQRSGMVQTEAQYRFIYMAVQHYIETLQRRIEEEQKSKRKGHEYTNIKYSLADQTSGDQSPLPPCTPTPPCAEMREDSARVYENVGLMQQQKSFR
How it was run: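 Shp-2 PTP activity was measured as hydrolysis of the fluorogenic substrate 6,8-difluoro-4-methylumbelliferyl phosphate in the presence of analogue in Me2SO or Me2SO alone (final concentration 5%).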

[4] = tested on: KG-1; experiment: Induction of apoptosis in human KG1 cells at 1.0 uM […] by acridine orange staining; assay type: functional
[5] = tested on: MDA-MB-231; experiment: Antiproliferative activity against human MDA-MB-231 cells at 5 uM after 72 hrs by MTT assay; assay type: functional; details: MDA-MB-231, 72 h; how it was run: as §1
[6] = tested on: DU-145; experiment: Antiproliferative activity against human DU145 cells after 72 hrs by MTT assay; assay type: functional, cell-based; details: DU-145, 72 h; how it was run: as §1
[7] = Antiproliferative activity against human KG1 AML cells after 48 hrs by MTT assay; assay type: functional, cell-based; details: in the assay text read “by hemocytometer cell counting” for “by MTT assay”
How it was run: (§3)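 KG-1 cells in 5% FBS medium attached overnight, then treated 48 h with analogue in Me2SO or Me2SO alone (final 0.1%). Cells were harvested and counted by hemocytometer in triplicate wells. Highest concentration evaluated was 5 μM.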

[8] = tested on: MDA-MB-231; experiment: Antiproliferative activity against human MDA-MB-231 cells after 72 hrs by MTT assay; assay type: functional, cell-based; details: MDA-MB-231, 72 h; how it was run: as §1
[9] = target: T3, Nuclear receptor subfamily 0 group B member 2 (Homo sapiens, UniProt Q15466); experiment: Displacement of [5,5'-3H2]AHPN from human recombinant GST-SHP by liquid scintillation counting relative to 3-Cl-AHPC; how it was run: as §2
T3 sequence (Q15466 whole entry): T1 sequence (whole entry)

[10] = tested on: DU-145; experiment: Antiproliferative activity against human DU145 cells at 5 uM after 72 hrs by MTT assay; assay type: functional; details: DU-145, 72 h; how it was run: as §1
[11] = Antiproliferative activity against human KG1 AML cells at 5 uM after 48 hrs by MTT assay; assay type: functional; details: in the assay text read “by hemocytometer cell counting” for “by MTT assay”; how it was run: as §3
[12] = tested on: KG-1; experiment: Induction of apoptosis in human KG1 cells at 25 uM […] by acridine orange staining; assay type: functional
[13] = tested on: KG-1; experiment: Induction of apoptosis in human KG1 cells at 5.0 uM […] by acridine orange staining; assay type: functional
[14] = Antiproliferative activity against human H292 cells after 72 hrs by MTT assay; assay type: functional, cell-based; details: NCI-H292, 72 h; how it was run: as §1
[15] = tested on: KG-1; experiment: Induction of apoptosis in human KG1 cells after 48 hrs by acridine orange staining; assay type: functional, cell-based; details: KG-1, 48 h
[16] = tested on: DU-145; experiment: Antiproliferative activity against human DU145 cells at 20 uM after 72 hrs by MTT assay; assay type: functional; details: DU-145, 72 h; how it was run: as §1
[17] = tested on: MDA-MB-231; experiment: Antiproliferative activity against human MDA-MB-231 cells at 20 uM after 72 hrs by MTT assay; assay type: functional; details: MDA-MB-231, 72 h; how it was run: as §1
[18] = Antiproliferative activity against human H292 cells at 20 uM after 72 hrs by MTT assay; assay type: functional; details: NCI-H292, 72 h; how it was run: as §1
[19] = Antiproliferative activity against human H292 cells at 100 uM after 72 hrs by MTT assay; assay type: functional; details: NCI-H292, 72 h; how it was run: as §1
[20] = tested on: DU-145; experiment: Antiproliferative activity against human DU145 cells at 100 uM after 72 hrs by MTT assay; assay type: functional; details: DU-145, 72 h; how it was run: as §1
[21] = tested on: MDA-MB-231; experiment: Antiproliferative activity against human MDA-MB-231 cells at 100 uM after 72 hrs by MTT assay; assay type: functional; details: MDA-MB-231, 72 h; how it was run: as §1
[22] = tested on: MDA-MB-231; experiment: Antiproliferative activity against human MDA-MB-231 cells at 10 uM after 72 hrs by MTT assay; assay type: functional; details: MDA-MB-231, 72 h; how it was run: as §1
[23] = tested on: DU-145; experiment: Antiproliferative activity against human DU145 cells at 10 uM after 72 hrs by MTT assay; assay type: functional; details: DU-145, 72 h; how it was run: as §1
[24] = Antiproliferative activity against human H292 cells at 10 uM after 72 hrs by MTT assay; assay type: functional; details: NCI-H292, 72 h; how it was run: as §1

Row | Compound | inhibition at 5 µM [1] [%] | Activity [2] [%] | IC50 [3] [µM] | Activity [4] [%] | inhibition at 5 µM [5] [%] | IC50 [6] [µM] | IC50 [7] [µM] | IC50 [8] [µM] | IC50 [9] [µM] | inhibition at 5 µM [10] [%] | Activity [11] [%] | Activity [12] [%] | Activity [13] [%] | IC50 [14] [µM] | IC50 [15] [µM] | also measured
1 | CCC(CC)(CC)c1cc(-c2ccc(/C=C/C(=O)O)cc2Cl)ccc1O | 5 | 90 | 5.37 | 3 | 2 | > 5 | > 5 | > 5 | 8 | 2 | 0 | 14 | 4 | > 5 |  | 
2 | CC12CC3CC(C)(C1)CC(c1cc(-c4ccc(/C=C/C(=O)O)cc4Cl)ccc1O)(C3)C2 | 66 | 103 | 2.27 | 0 | 7 | > 5 | > 5 | > 5 | 0.5 | 23 | 0 | 83 | 0 | 3.6 | 13.5 | 
3 | CC1(c2cc(-c3ccc(/C=C/C(=O)O)cc3Cl)ccc2O)SCCCS1 |  |  | 10.2 | 5 |  | > 20 | > 5 | > 20 |  |  | 0 |  | 5 | > 20 |  | inhibition at 20 µM [16]: 8%; inhibition at 20 µM [17]: 13%; inhibition at 20 µM [18]: 6%
4 | O=C(O)/C=C/c1ccc(-c2ccc(F)c(C34CC5CC(CC(C5)C3)C4)c2)c(Cl)c1 |  | 90 | 2.11 | 0 |  | 16 | > 5 | 67 | 1 |  | 0 |  | 0 | 6 |  | inhibition at 100 µM [19]: 95%; inhibition at 100 µM [20]: 84%; inhibition at 100 µM [21]: 83%
5 | O=C(O)/C=C/c1ccc(-c2ccc(O)c(C34CC5CC(CC3C5)C4)c2)c(Cl)c1 |  | 85 | 3.91 | 2 |  | 7.9 | 0.92 | 9.8 |  |  | 94 |  | 16 | 6.8 | 230 | inhibition at 10 µM [22]: 51%; inhibition at 10 µM [23]: 59%; inhibition at 10 µM [24]: 69%
